Test results taken from ChEMBL document CHEMBL1142195, “A novel nonnucleoside analogue that inhibits human immunodeficiency virus type 1 isolates resistant to current nonnucleoside reverse transcriptase inhibitors” (Antimicrob Agents Chemother, 2007).

How the values were obtained:
[1] = tested on: Human immunodeficiency virus 1; assay: Antiviral activity against HIV1 isolate with RT 101E, 108I, 181C, 190A mutation relative to wild type; assay type: functional
[2] = tested on: Human immunodeficiency virus 1; assay: Antiviral activity against HIV1 isolate with RT 103R, 179D mutation relative to wild type; assay type: functional
Procedure, shortened: (§1)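 Mutant RT clones built in pNL4-3.Luc.R−E− reporter, VSV-G-pseudotyped, single-round infection of HeLa-JC53 cells (15,000/well, MOI 0.03) with 1:4 serial compound dilutions in DMEM (phenol red-free), 2% FBS, 0.2% final DMSO; 48 h at 37°C, 5% CO2; luciferase chemiluminescence read-out. Fold change in EC50 relative to wild-type virus; mean of two tests.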

[3] = tested on: Human immunodeficiency virus 1; assay: Antiviral activity against HIV1 isolate with RT 103N, 106I mutation relative to wild type; assay type: functional
[4] = tested on: Human immunodeficiency virus 1; assay: Antiviral activity against HIV1 isolate with RT 106A, 181C mutation relative to wild type; assay type: functional; procedure, shortened: as §1
[5] = tested on: Human immunodeficiency virus 1; assay: Antiviral activity against HIV1 isolate with RT 103R, 179D, 188L mutation relative to wild type; assay type: functional; procedure, shortened: as §1
[6] = AUC in dog at 10 mg/kg, iv; assay type: ADME, organism-based, Canis lupus familiaris; design: dose 10 mg/kg, route intravenous; settings: plasma
[7] = tested on: Human immunodeficiency virus 1; assay: Antiviral activity against HIV1 isolate with RT 106L, 188L mutation relative to wild type; assay type: functional; procedure, shortened: as §1
[8] = tested on: Human immunodeficiency virus 1; assay: Antiviral activity against HIV1 isolate with RT 179D mutation relative to wild type; assay type: functional; procedure, shortened: as §1
[9] = tested on: Human immunodeficiency virus 1; assay: Antiviral activity against HIV1 isolate with RT 181I mutation relative to wild type; assay type: functional; procedure, shortened: as §1
[10] = tested on: Human immunodeficiency virus 1; assay: Antiviral activity against HIV1 isolate with RT 103N, 188L mutation relative to wild type; assay type: functional
[11] = tested on: Human immunodeficiency virus 1; assay: Antiviral activity against HIV1 isolate V106I-Y188L mutant; assay type: functional, organism-based
[12] = tested on: Human immunodeficiency virus 1; assay: Antiviral activity against HIV1 isolate with RT 179D, 188L mutation relative to wild type; assay type: functional; procedure, shortened: as §1
[13] = tested on: Human immunodeficiency virus 1; assay: Antiviral activity against HIV1 isolate with RT 98G mutation relative to wild type; assay type: functional; procedure, shortened: as §1
[14] = tested on: Human immunodeficiency virus 1; assay: Antiviral activity against HIV1 NL4-3 with Y188L mutation in Hela-JC53 cells in the presence of 5% human serum after 48 hrs; assay type: functional, organism-based; settings: Human immunodeficiency virus 1, NL4-3, Hela-JC53, 48 h
Procedure, shortened: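 VSV-G-pseudotyped Y188L NL4-3.Luci.R−E− virus (MOI 0.03) infecting HeLa-JC53 cells (1.5 × 10^4) in phenol red-free DMEM with 2% FBS. Serially diluted compound was added, then heat-inactivated human serum at final 0, 5, 10, 20, 30, 40 or 50%. Cultures ran 48 h at 37°C in 5% CO2, read by Bright-Glo luciferase chemiluminescence. EC50 was taken by nonlinear regression.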

[15] = tested on: Human immunodeficiency virus 1; assay: Antiviral activity against HIV1 isolate with RT 103N, 108I mutation relative to wild type; assay type: functional
[16] = tested on: Human immunodeficiency virus 1; assay: Antiviral activity against HIV1 isolate with RT 103N, 190S mutation relative to wild type; assay type: functional; procedure, shortened: as §1
[17] = tested on: Human immunodeficiency virus 1; assay: Antiviral activity against HIV1 isolate with RT 181C, 190A mutation relative to wild type; assay type: functional; procedure, shortened: as §1
[18] = tested on: Human immunodeficiency virus 1; assay: Antiviral activity against wild type HIV1; assay type: functional, organism-based
[19] = tested on: Human immunodeficiency virus 1; assay: Antiviral activity against HIV1 isolate with RT 100I, 103N, 108I mutation relative to wild type; assay type: functional
[20] = tested on: Human immunodeficiency virus 1; assay: Antiviral activity against HIV1 isolate with RT 101Q, 181C, 190S mutation relative to wild type; assay type: functional
[21] = tested on: Human immunodeficiency virus 1; assay: Antiviral activity against HIV1 isolate with RT 101Q, 103N mutation relative to wild type; assay type: functional
[22] = tested on: Human immunodeficiency virus 1; assay: Antiviral activity against HIV1 isolate with RT 103N, 238T mutation relative to wild type; assay type: functional; procedure, shortened: as §1
[23] = tested on: Human immunodeficiency virus 1; assay: Antiviral activity against HIV1 isolate with RT K103N-K101Q mutation; assay type: functional, organism-based
Procedure, shortened: (§2)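 VSV-G-pseudotyped pNL4-3.Luc.R−E− molecular clones carrying the RT mutations, single-round infection of HeLa-JC53 cells (15,000/well) at MOI 0.03. Compounds serially diluted 1:4 in DMSO then in phenol red-free DMEM with 2% FBS, final DMSO 0.2%. Incubated 48 h at 37°C, 5% CO2. Luciferase read-out by chemiluminescence gives the EC50. Fold change is relative to wt virus, mean of two tests.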

[24] = tested on: Human immunodeficiency virus 1; assay: Antiviral activity against HIV1 isolate with RT 101E, 181C, 190S mutation relative to wild type; assay type: functional
[25] = tested on: Human immunodeficiency virus 1; assay: Antiviral activity against HIV1 isolate with RT 101Q, 103R mutation relative to wild type; assay type: functional
[26] = tested on: Human immunodeficiency virus 1; assay: Antiviral activity against HIV1 isolate with RT 103S, 190A mutation relative to wild type; assay type: functional; procedure, shortened: as §1
[27] = tested on: Human immunodeficiency virus 1; assay: Antiviral activity against HIV1 isolate with RT 101Q, 181C, 190A mutation relative to wild type; assay type: functional
[28] = tested on: Human immunodeficiency virus 1; assay: Antiviral activity against HIV1 isolate with RT 101E, 103N, 190A mutation relative to wild type; assay type: functional
[29] = tested on: Human immunodeficiency virus 1; assay: Antiviral activity against HIV1 isolate with RT V106I, Y181C mutation in Hela-JC-53 cells; assay type: functional
[30] = tested on: Human immunodeficiency virus 1; assay: Antiviral activity against HIV1 isolate with RT 98G, 103N, 181C mutation relative to wild type; assay type: functional; procedure, shortened: as §1
[31] = tested on: Human immunodeficiency virus 1; assay: Antiviral activity against HIV1 isolate with RT 108I, 181C mutation relative to wild type; assay type: functional; procedure, shortened: as §1
[32] = tested on: Human immunodeficiency virus 1; assay: Antiviral activity against HIV1 isolate with RT 103N, 188H mutation relative to wild type; assay type: functional
[33] = tested on: Human immunodeficiency virus 1; assay: Antiviral activity against HIV1 isolate with RT 98G, 103N, 108I mutation relative to wild type; assay type: functional; procedure, shortened: as §1
[34] = tested on: Human immunodeficiency virus 1; assay: Antiviral activity against HIV1 isolate with RT 179G mutation relative to wild type; assay type: functional; procedure, shortened: as §1
[35] = tested on: Human immunodeficiency virus 1; assay: Antiviral activity against HIV1 isolate with RT 190S mutation relative to wild type; assay type: functional; procedure, shortened: as §1
[36] = tested on: Human immunodeficiency virus 1; assay: Antiviral activity against HIV1 isolate with RT 101N, 103N mutation relative to wild type; assay type: functional
[37] = tested on: Human immunodeficiency virus 1; assay: Antiviral activity against HIV1 isolate with RT V106I, D123G, Y181C, F227L, T369I mutation in Hela-JC-53 cells; assay type: functional
[38] = tested on: Human immunodeficiency virus 1; assay: Antiviral activity against HIV1 isolate with RT 181V mutation relative to wild type; assay type: functional; procedure, shortened: as §1
[39] = tested on: Human immunodeficiency virus 1; assay: Antiviral activity against HIV1 isolate with RT 179E mutation relative to wild type; assay type: functional; procedure, shortened: as §1
[40] = tested on: Human immunodeficiency virus 1; assay: Antiviral activity against HIV1 isolate with RT 101E, 181C mutation relative to wild type; assay type: functional
[41] = tested on: Human immunodeficiency virus 1; assay: Antiviral activity against HIV1 isolate with RT K101E mutant; assay type: functional, organism-based; procedure, shortened: as §2
[42] = tested on: Human immunodeficiency virus 1; assay: Antiviral activity against HIV1 isolate with RT 103N, 181C, 190A mutation relative to wild type; assay type: functional
[43] = tested on: Human immunodeficiency virus 1; assay: Antiviral activity against HIV1 isolate with RT K103N-F227L mutation; assay type: functional, organism-based; procedure, shortened: as §2
[44] = tested on: Human immunodeficiency virus 1; assay: Antiviral activity against HIV1 isolate with RT 100I, 103N mutation relative to wild type; assay type: functional
[45] = tested on: Human immunodeficiency virus 1; assay: Antiviral activity against HIV1 isolate with RT 103N, 108I, 238T mutation relative to wild type; assay type: functional
[46] = tested on: Human immunodeficiency virus 1; assay: Antiviral activity against HIV1 isolate with RT 101Q, 181C mutation relative to wild type; assay type: functional
[47] = tested on: Human immunodeficiency virus 1; assay: Antiviral activity against HIV1 isolate with RT 101R, 103N, 181C, 190A mutation relative to wild type; assay type: functional
[48] = tested on: Human immunodeficiency virus 1; assay: Antiviral activity against HIV1 isolate with RT 103N, 190A mutation relative to wild type; assay type: functional

## NS(=O)(=O)c1ccc(NC(=O)CSc2nnc(Br)n2-c2ccc(C3CC3)c3ccccc23)c(Cl)c1
[1]
  Fold change: >100
[2]
  Fold change: 0.3
[3]
  Fold change: 1.8
[4]
  Fold change: 16
[5]
  Fold change: >100
[6]
  AUC: 20900 ng·h/mL
[7]
  Fold change: >100
[8]
  Fold change: 3.3
[9]
  Fold change: 5.4
[10]
  Fold change: 3.9
[11]
  EC50: 2.27 nM
[12]
  Fold change: >100
[13]
  Fold change: 2.4
[14]
  EC50: 13.7 nM
[15]
  Fold change: 1.3
[16]
  Fold change: 18
[17]
  Fold change: >100
[18]
  EC50: 0.14 nM
[19]
  Fold change: 1.9
[20]
  Fold change: >100
[21]
  Fold change: 5.2
[22]
  Fold change: 0.6
[23]
  EC50: 0.15 nM
[24]
  Fold change: >100
[25]
  Fold change: 0.6
[26]
  Fold change: >100
[27]
  Fold change: >100
[28]
  Fold change: 50
[29]
  Fold change: 5.4
[30]
  Fold change: 4.2
[31]
  Fold change: 14
[32]
  Fold change: 3.5
[33]
  Fold change: 2.2
[34]
  Fold change: 0.3
[35]
  Fold change: 3.9
[36]
  Fold change: 0.6
[37]
  Fold change: 31.2
[38]
  Fold change: 20
[39]
  Fold change: 2.4
[40]
  Fold change: >100
[41]
  EC50: 0.26 nM
[42]
  Fold change: >100
[43]
  EC50: 0.08 nM
[44]
  Fold change: 0.9
[45]
  Fold change: 2.5
[46]
  Fold change: 8.9

## Cc1ccnc2c1NC(=O)c1cccnc1N2C1CC1 [NEVIRAPINE]
[1]
  Fold change: >100
[2]
  Fold change: 1.3
[3]
  Fold change: 122
[4]
  Fold change: >100
[5]
  Fold change: >100
[47]
  Fold change: >100
[7]
  Fold change: >100
[8]
  Fold change: 4.2
[9]
  Fold change: >100
[10]
  Fold change: >100
[12]
  Fold change: >100
[13]
  Fold change: 5.9
[15]
  Fold change: >100
[16]
  Fold change: >100
[17]
  Fold change: >100
[19]
  Fold change: >100
[20]
  Fold change: >100
[21]
  Fold change: >100
[22]
  Fold change: >100
[24]
  Fold change: >100
[25]
  Fold change: 1.3
[26]
  Fold change: >100
[27]
  Fold change: >100
[28]
  Fold change: >100
[30]
  Fold change: >100
[31]
  Fold change: >100
[32]
  Fold change: >100
[33]
  Fold change: >100
[34]
  Fold change: 0.1
[35]
  Fold change: >100
[36]
  Fold change: 32
[38]
  Fold change: >100
[39]
  Fold change: 1.9
[40]
  Fold change: >100
[42]
  Fold change: >100
[48]
  Fold change: >100
[44]
  Fold change: 42
[45]
  Fold change: >100
[46]
  Fold change: >100
